According to ChEMBL document CHEMBL4145558, “Structure-Activity Relationship Study on Odoamide: Insights into the Bioactivities of Aurilide-Family Hybrid Peptide-Polyketides” (ACS Med Chem Lett, 2018):

Tests used:
A549 = assay: Cytotoxicity against human A549 cells assessed as inhibition of cell growth after 72 hrs by MTS assay; assay type: functional, cell-based; settings: A549, 72 h
Summary of the method: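 A549 cells exposed to each peptide for 72 h; growth read by MTS assay. IC50 taken as the concentration giving 50% growth inhibition, n = 3.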

[1] = Protein binding in 10% fetal bovine serum at 1 uM after 4 hrs in presence of cell culture medium by rapid equilibrium dialysis based LC-MS/MS analysis; assay type: ADME, cell-free, Bos taurus; settings: cattle, 10% fetal bovine serum in cell culture medium; read-out: PB (converted)
Summary of the method: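 Peptides tested in cell culture medium supplemented with 10% (v/v) fetal bovine serum. The ratio of unbound peptide was determined.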

[2] = Permeability of the compound in pH 7.4 phosphate buffer solution after 4 hrs by LC-MS/MS based PAMPA assay; assay type: ADME; settings: read-out: permeability
Summary of the method: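 PAMPA run at pH 7.4, under the in vitro bioassay conditions.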

SMILES	fraction unbound at 4 h, 1 µM [1]	Papp at 4 h [2] [×10⁻⁶ cm/s]	IC50 (A549) [nM]
CCC[C@H](C)[C@H]1OC(=O)[C@H](C)N(C)C(=O)[C@H]([C@@H](C)CC)NC(=O)CN(C)C(=O)[C@@H](Cc2ccccc2)N(C)C(=O)[C@H](C)NC(=O)[C@@H]([C@@H](C)CC)OC(=O)/C(C)=C/C=C/[C@@H]1C			28
CCC[C@H](C)[C@H]1OC(=O)[C@H](C)N(C)C(=O)[C@H]([C@@H](C)CC)NC(=O)CN(C)C(=O)[C@@H](Cc2ccccc2)NC(=O)[C@H](C)NC(=O)[C@@H]([C@@H](C)CC)OC(=O)/C(C)=C/C[C@H](O)[C@@H]1C			5.4
CCC[C@H](C)[C@H]1OC(=O)[C@H](C)N(C)C(=O)[C@@H]([C@@H](C)CC)NC(=O)CN(C)C(=O)[C@@H](Cc2ccccc2)N(C)C(=O)[C@H](C)NC(=O)[C@@H]([C@@H](C)CC)OC(=O)/C(C)=C/C[C@H](O)[C@@H]1C			645
CCC[C@H](C)[C@@H](O)[C@@H](C)[C@@H]1C/C=C(\C)C(=O)O[C@H]([C@@H](C)CC)C(=O)N[C@@H](C)C(=O)N(C)[C@H](Cc2ccccc2)C(=O)N(C)CC(=O)N[C@@H]([C@@H](C)CC)C(=O)N(C)[C@@H](C)C(=O)O1			4.5
CCC[C@H](C)[C@H]1OC(=O)[C@H](C)N(C)C(=O)[C@H]([C@@H](C)CC)NC(=O)CN(C)C(=O)[C@H](Cc2ccccc2)N(C)C(=O)[C@H](C)NC(=O)[C@@H]([C@@H](C)CC)OC(=O)/C(C)=C/C[C@H](O)[C@@H]1C			48
CCC[C@H](C)[C@H]1OC(=O)[C@H](C)N(C)C(=O)[C@H]([C@@H](C)CC)NC(=O)CNC(=O)[C@@H](Cc2ccccc2)N(C)C(=O)[C@H](C)NC(=O)[C@@H]([C@@H](C)CC)OC(=O)/C(C)=C/C[C@H](O)[C@@H]1C		> 1	31

Continued, in another order:

fraction unbound at 4 h, 1 µM [1]	Papp at 4 h [2] [×10⁻⁶ cm/s]	SMILES	IC50 (A549) [nM]
0.028	> 1	CCC[C@H](C)[C@H]1OC(=O)[C@H](C)N(C)C(=O)[C@H]([C@@H](C)CC)NC(=O)CN(C)C(=O)[C@@H](Cc2ccccc2)N(C)C(=O)[C@H](C)NC(=O)[C@@H]([C@@H](C)CC)OC(=O)/C(C)=C/C[C@H](OC)[C@@H]1C	4.3
0.145	> 1	CCC[C@H](C)[C@H]1OC(=O)[C@@H](C)N(C)C(=O)[C@H]([C@@H](C)CC)NC(=O)CN(C)C(=O)[C@@H](Cc2ccccc2)N(C)C(=O)[C@H](C)NC(=O)[C@@H]([C@@H](C)CC)OC(=O)/C(C)=C/C[C@H](O)[C@@H]1C	1.9
	> 1	CCC[C@H](C)[C@H]1OC(=O)[C@H](C)N(C)C(=O)[C@H]([C@@H](C)CC)NC(=O)CCN(C)C(=O)[C@@H](Cc2ccccc2)N(C)C(=O)[C@H](C)NC(=O)[C@@H]([C@@H](C)CC)OC(=O)/C(C)=C/C[C@H](O)[C@@H]1C	74
	> 1	CCC[C@H](C)[C@H]1OC(=O)[C@H](C)N(C)C(=O)[C@H]([C@@H](C)CC)NC(=O)CN(C)C(=O)[C@@H](Cc2ccccc2)N(C)C(=O)[C@@H](C)NC(=O)[C@@H]([C@@H](C)CC)OC(=O)/C(C)=C/C[C@H](O)[C@@H]1C	1550
0.241	> 1	CCC[C@H](C)[C@H]1OC(=O)[C@H](C)N(C)C(=O)[C@H]([C@@H](C)CC)NC(=O)CN(C)C(=O)[C@@H](Cc2ccccc2)N(C)C(=O)[C@H](C)NC(=O)[C@@H]([C@@H](C)CC)OC(=O)/C(C)=C/C[C@H](O)[C@@H]1C	4.2
